{"source": "ChEMBL document CHEMBL3739254", "about": "“Synthesis of apoptotic chalcone analogues in HepG2 human hepatocellular carcinoma cells” (Bioorg Med Chem Lett, 2015)", "key": {"HepG2 [1]": {"system": "HepG2", "experiment": "Cytotoxicity against human HepG2 cells assessed as cell viability at 5 to 100 uM after 24 hrs by MTT assay relative to control", "type": "functional, cell-based", "procedure,_shortened": "(§1)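 HepG2 cells kept in DMEM with 10% FBS and penicillin/streptomycin at 37 °C under 5% CO2. Cells were exposed for 24 h to chalcone analogues at various concentrations, up to 100 µM, and viability was then read by MTT assay.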"}, "HepG2 [2]": {"system": "HepG2", "experiment": "Cytotoxicity against human HepG2 cells assessed as cell viability at 5 to 100 uM after 24 hrs by MTT assay", "type": "functional", "procedure,_shortened": "as §1"}, "HepG2 [3]": {"system": "HepG2", "experiment": "Induction of apoptosis in human HepG2 cells assessed as cleavage of caspase-9 at 25 to 50 uM after 24 hrs by Western blot analysis", "type": "functional, cell-based", "procedure,_shortened": "(§2)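 HepG2 cells were grown in 60 mm dishes and treated at 25 and 50 µM for 24 h. Whole-cell extracts were made in RIPA buffer with 1× protease inhibitor cocktail and 1 mM PMSF. Lysates (20 µg) were run on SDS–PAGE and transferred to PVDF. Blots were probed with epitope-specific antibodies against GAPDH and the target proteins and detected by ECL.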"}, "HepG2 [4]": {"system": "HepG2", "experiment": "Induction of apoptosis in human HepG2 cells assessed as progressive condensation at 25 to 50 uM by phase contrast microscopic analysis", "type": "functional, cell-based"}, "HepG2 [5]": {"system": "HepG2", "experiment": "Cytotoxicity against human HepG2 cells assessed as cell viability at 100 uM after 24 hrs by MTT assay", "type": "functional", "settings": "HepG2, 24 h, read-out: GI", "procedure,_shortened": "as §1"}, "LLC-PK1": {"system": "LLC-PK1", "experiment": "Cytotoxicity against porcine LLC-PK1 cells assessed as cell viability after 24 hrs by MTT assay", "type": "cell-based", "settings": "Sus scrofa, LLC-PK1, 24 h"}, "HepG2 [6]": {"system": "HepG2", "experiment": "Cytotoxicity against human HepG2 cells assessed as cell viability at 50 uM after 24 hrs by MTT assay", "type": "functional", "settings": "HepG2, 24 h, read-out: GI", "procedure,_shortened": "as §1"}, "HepG2 [7]": {"system": "HepG2", "experiment": "Induction of apoptosis in human HepG2 cells assessed as early apoptotic cells at 50 uM by annexin V-FITC/propidium iodide staining-based flow cytometric analysis (reference value: 1.9 +/- 0.5%)", "type": "functional"}, "HepG2 [8]": {"system": "HepG2", "experiment": "Induction of apoptosis in human HepG2 cells assessed as cell shrinking at 25 to 50 uM by phase contrast microscopic analysis", "type": "functional, cell-based"}, "HepG2 [9]": {"system": "HepG2", "experiment": "Induction of apoptosis in human HepG2 cells assessed as cleavage of PARP at 25 to 50 uM after 24 hrs by Western blot analysis", "type": "functional, cell-based", "procedure,_shortened": "as §2"}, "HepG2 [10]": {"system": "HepG2", "experiment": "Induction of apoptosis in human HepG2 cells assessed as early apoptotic cells at 25 uM by annexin V-FITC/propidium iodide staining-based flow cytometric analysis (reference value: 1.9 +/- 0.5%)", "type": "functional"}, "HepG2 [11]": {"system": "HepG2", "experiment": "Induction of apoptosis in human HepG2 cells assessed as cleavage of caspase-3 at 25 to 50 uM after 24 hrs by Western blot analysis", "type": "functional, cell-based", "procedure,_shortened": "as §2"}, "HepG2 [12]": {"system": "HepG2", "experiment": "Cytotoxicity against human HepG2 cells assessed as cell viability after 24 hrs by MTT assay", "type": "functional, cell-based", "settings": "HepG2, 24 h", "procedure,_shortened": "as §1"}, "HepG2 [13]": {"system": "HepG2", "experiment": "Induction of apoptosis in human HepG2 cells assessed as increase in Bax/Bcl2 ratio at 25 to 50 uM after 24 hrs by Western blot analysis", "type": "functional, cell-based", "procedure,_shortened": "as §2"}, "HepG2 [14]": {"system": "HepG2", "experiment": "Induction of apoptosis in human HepG2 cells assessed as karyorrhexis at 25 to 50 uM by phase contrast microscopic analysis", "type": "functional, cell-based"}, "HepG2 [15]": {"system": "HepG2", "experiment": "Induction of apoptosis in human HepG2 cells assessed as cleavage of caspase-8 at 25 to 50 uM after 24 hrs by Western blot analysis", "type": "functional, cell-based", "procedure,_shortened": "as §2"}}, "note": "Calls of active or inactive are those of the source. No cut-off for these calls is given here.", "data": [{"smiles": "O=C(/C=C/c1ccc2ccccc2c1)c1ccc(Br)cc1", "values": [{"measurement": "growth inhibition (GI)", "setting": "HepG2 [1]", "result": "inactive"}]}, {"smiles": "CCn1c2ccccc2c2cc(/C=C/C(=O)c3ccc(OC)c(OC)c3)ccc21", "values": [{"measurement": "growth inhibition (GI)", "setting": "HepG2 [1]", "result": "inactive"}]}, {"smiles": "COc1ccc(C(=O)/C=C/c2ccc(-c3ccccc3)cc2)cc1OC", "values": [{"measurement": "growth inhibition (GI)", "setting": "HepG2 [1]", "result": "inactive"}]}, {"smiles": "COc1cc(/C=C/C(=O)c2ccc(Br)cc2)cc(OC)c1Br", "values": [{"measurement": "growth inhibition (GI)", "setting": "HepG2 [2]", "result": ">50", "unit": "%"}]}, {"smiles": "O=C(/C=C/c1ccc2ccccc2c1)c1ccc(Cl)cc1", "values": [{"measurement": "growth inhibition (GI)", "setting": "HepG2 [1]", "result": "inactive"}]}, {"smiles": "COc1cccc(C(=O)/C=C/c2cc(OC)c(Br)c(OC)c2)c1", "values": [{"measurement": "Activity", "setting": "HepG2 [3]", "result": "inactive"}, {"measurement": "Activity", "setting": "HepG2 [4]", "result": "Active"}, {"measurement": "inhibition of growth at 100 µM", "setting": "HepG2 [5]", "result": 98, "unit": "%"}, {"measurement": "IC50", "setting": "LLC-PK1", "result": 83, "unit": "µM"}, {"measurement": "growth inhibition (GI)", "setting": "HepG2 [2]", "result": ">50", "unit": "%"}, {"measurement": "inhibition of growth at 50 µM", "setting": "HepG2 [6]", "result": "≤ 91", "unit": "%"}, {"measurement": "Activity", "setting": "HepG2 [7]", "result": 31.2, "unit": "%"}, {"measurement": "Activity", "setting": "HepG2 [8]", "result": "Active"}, {"measurement": "Activity", "setting": "HepG2 [9]", "result": "Active"}, {"measurement": "Activity", "setting": "HepG2 [10]", "result": 8.5, "unit": "%"}, {"measurement": "Activity", "setting": "HepG2 [11]", "result": "Active"}, {"measurement": "IC50", "setting": "HepG2 [12]", "result": 26, "unit": "µM"}, {"measurement": "Activity", "setting": "HepG2 [13]", "result": "Active"}, {"measurement": "Activity", "setting": "HepG2 [14]", "result": "Active"}, {"measurement": "Activity", "setting": "HepG2 [15]", "result": "Active"}]}, {"smiles": "O=C(/C=C/c1ccc(-c2ccccc2)cc1)c1ccc(Cl)cc1", "values": [{"measurement": "growth inhibition (GI)", "setting": "HepG2 [1]", "result": "inactive"}]}, {"smiles": "CCn1c2ccccc2c2cc(/C=C/C(=O)c3ccc(Cl)cc3)ccc21", "values": [{"measurement": "growth inhibition (GI)", "setting": "HepG2 [1]", "result": "inactive"}]}]}
